Results taken from ChEMBL document CHEMBL3608234, “Synthesis and antiviral evaluation of a novel series of homoserine-based inhibitors of the hepatitis C virus NS3/4A serine protease” (Bioorg Med Chem Lett, 2015).

What was measured:
[1] = Inhibition of full length HCV 1b Con1 NS3/4A protease using HiLyte Fluor 610 peptide substrate by biochemical FRET assay; set-up: species or system Hepatitis C virus (isolate Con1)
Summary of the method: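 Fluorescence (FRET) protease assay on full-length genotype 1b Con1 HCV NS3/4A with HiLyte Fluor 610 peptide substrate; IC50 from percent inhibition versus concentration by four-parameter sigmoidal non-linear regression.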

[2] = Cytotoxicity against human GS4.1 cells assessed as induction of cell death; assay type: cell-based
Summary of the method: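 GS4.1 cells (Huh-7 with Con1 subgenomic replicon); CC50 taken as concentration giving 50% cell death, from death versus concentration data relative to blank control.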

Hepatitis C virus = assay: Antiviral activity against HCV Con1 infected in human GS4.1 cells containing HCV Con1 subgenomic replicon assessed as reduction in NS5A protein expression by ELISA method; assay type: functional, cell-based, Hepacivirus hominis; settings: genotype 1b Con1
Summary of the method: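 Huh-7 cells carrying HCV Con1 subgenomic replicon (GS4.1); replication followed as NS5A protein expression by ELISA; EC50 from 50% inhibition versus concentration data fitted by four-parameter sigmoidal non-linear regression.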

[3] = Intrinsic clearance in rat liver microsomes incubated for 2 hrs; assay type: ADME; settings: read-out: CLH
[4] = Intrinsic clearance in dog liver microsomes incubated for 2 hrs; assay type: ADME, Canis lupus familiaris; settings: read-out: CLH
[5] = Intrinsic clearance in Cynomologus monkey liver microsomes incubated for 2 hrs; assay type: ADME, Macaca fascicularis; settings: cynomolgus monkey, read-out: CLH
[6] = Clearance in rat liver S9 fraction incubated for 2 hrs; assay type: ADME, subcellular; settings: read-out: CLH
Summary of the method: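 Rat liver S9 fraction incubation for 2 h; mean clearance from n = 2.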

Hepatocyte = assay: Clearance in rat cryopreserved hepatocytes incubated for 2 hrs; assay type: ADME, cell-based
[7] = Intrinsic clearance in human liver microsomes incubated for 2 hrs; assay type: ADME; settings: read-out: CLH
[8] = Clearance in Sprague-Dawley rat at 2 mg/kg, iv; assay type: ADME, organism-based; settings: in vivo
[9] = Half life in Sprague-Dawley rat at 10 mg/kg, po; assay type: ADME, organism-based; settings: in vivo
[10] = Clearance in Sprague-Dawley rat at 10 mg/kg, po; assay type: ADME, organism-based; settings: in vivo
[11] = Tmax in Sprague-Dawley rat at 10 mg/kg, po; assay type: ADME, organism-based; settings: in vivo
[12] = Cmax in Sprague-Dawley rat at 2 mg/kg, iv; assay type: ADME, organism-based; set-up: dose 2 mg/kg, route intravenous; settings: in vivo
[13] = AUCt in Sprague-Dawley rat at 2 mg/kg, iv; assay type: ADME, organism-based; settings: in vivo
Summary of the method: (§1)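 Male Sprague–Dawley rats were dosed intravenously at 2 mg/kg or orally at 10 mg/kg. Plasma concentration–time data were used to derive AUC to last time point (AUCt) and AUC extrapolated to infinity, reported in ng·h/mL.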

Rattus norvegicus = assay: Volume of distribution in Sprague-Dawley rat at 10 mg/kg, po; assay type: ADME, organism-based; settings: in vivo
[14] = Tmax in Sprague-Dawley rat at 2 mg/kg, iv; assay type: ADME, organism-based; settings: in vivo
[15] = Drug elimination in Sprague-Dawley rat at 2 mg/kg, iv; assay type: ADME, organism-based; settings: in vivo
[16] = Cmax in Sprague-Dawley rat at 10 mg/kg, po; assay type: ADME, organism-based; set-up: dose 10 mg/kg, route oral; settings: in vivo
[17] = Oral bio availability in Sprague-Dawley rat at 10 mg/kg; assay type: ADME, organism-based; settings: in vivo
[18] = AUC (infinity) in Sprague-Dawley rat at 10 mg/kg, po; assay type: ADME, organism-based; set-up: dose 10 mg/kg, route oral, time infinity; settings: in vivo; summary of the method: as §1
[19] = AUCt in Sprague-Dawley rat at 10 mg/kg, po; assay type: ADME, organism-based; settings: in vivo; summary of the method: as §1
[20] = Half life in Sprague-Dawley rat at 2 mg/kg, iv; assay type: ADME, organism-based; settings: in vivo
[21] = AUC (infinity) in Sprague-Dawley rat at 2 mg/kg, iv; assay type: ADME, organism-based; set-up: dose 2 mg/kg, route intravenous, time infinity; settings: in vivo; summary of the method: as §1
[22] = Volume of distribution in Sprague-Dawley rat at 2 mg/kg, iv; assay type: ADME, organism-based; settings: in vivo
[23] = Drug elimination in Sprague-Dawley rat at 10 mg/kg, po; assay type: ADME, organism-based; settings: in vivo

## COc1ccc2c(OCC[C@@H]3NC(=O)N(C)CCCC/C=C\[C@@H]4C[C@@]4(C(=O)NS(=O)(=O)C4CC4)NC3=O)cc(-c3ccccc3)nc2c1
[1]
  IC50: 19.8 nM
[2]
  CC50: > 30000 nM
Hepatitis C virus
  EC50: 8200 nM

## COc1ccc2c(OCC[C@@H]3NC(=O)N(C)CCCCC/C=C\[C@@H]4C[C@@]4(C(=O)NS(=O)(=O)C4CC4)NC3=O)cc(-c3ccccc3)nc2c1
[1]
  IC50: 41 nM
[2]
  CC50: 53000 nM
Hepatitis C virus
  EC50: 14600 nM

## COc1ccc2c(OCC[C@@H]3NC(=O)N(C)CCCC/C=C\[C@@H]4C[C@@]4(C(=O)NS(=O)(=O)C4(C)CC4)NC3=O)cc(-c3csc(NC(C)C)n3)nc2c1
[1]
  IC50: 1.2 nM
[2]
  CC50: 37400 nM
Hepatitis C virus
  EC50: 1040 nM

## COc1ccc2c(OCC[C@@H]3NC(=O)N(C)CCCC/C=C\[C@@H]4C[C@@]4(C(=O)NS(=O)(=O)C4(C)CC4)NC3=O)cc(-c3nc(C(C)C)cs3)nc2c1
[3]
  microsomal CLint: 155 µL/min/mg
[1]
  IC50: 0.9 nM
[2]
  CC50: 6500 nM
Hepatitis C virus
  EC50: 44 nM

## COc1ccc2c(OCC[C@@H]3NC(=O)N(C)CCCC/C=C\[C@@H]4C[C@@]4(C(=O)NS(=O)(=O)C4CC4)NC3=O)cc(-c3nc(C(C)C)cs3)nc2c1F
[1]
  IC50: 9.6 nM
[2]
  CC50: > 75000 nM
Hepatitis C virus
  EC50: 1490 nM

## COc1ccc2c(OCC[C@@H]3NC(=O)N(C)CCCC/C=C\[C@@H]4C[C@@]4(C(=O)NS(=O)(=O)C4(C)CC4)NC3=O)cc(-c3nc(C(C)C)cs3)nc2c1F
[1]
  IC50: 8 nM
[2]
  CC50: 57100 nM
Hepatitis C virus
  EC50: 555 nM

## COc1ccc2c(OCC[C@@H]3NC(=O)N(C)CCCC/C=C\[C@@H]4C[C@@]4(C(=O)NS(=O)(=O)C4CC4)NC3=O)cc(-c3nc(C(C)C)cs3)nc2c1Cl
[4]
  microsomal CLint: 25 µL/min/mg
[3]
  microsomal CLint: 36.6 µL/min/mg
[5]
  microsomal CLint: 124 µL/min/mg
[6]
  microsomal CLint: 8.9 µL/min/mg
[1]
  IC50: 1.7 nM
Hepatocyte
  CLH: 19.1 µL/min/mg
[2]
  CC50: 40400 nM
[7]
  microsomal CLint: 263 µL/min/mg
Hepatitis C virus
  EC50: 76.5 nM

## COc1ccc2c(OCC[C@@H]3NC(=O)N(C)CCCC/C=C\[C@@H]4C[C@@]4(C(=O)NS(=O)(=O)C4(C)CC4)NC3=O)cc(-c3nc(C(C)C)cs3)nc2c1Cl
[8]
  clearance: 22.1 mL/min/kg
[9]
  half-life: 2.53 h
[10]
  CL/F: 72.4 mL/min/kg
[4]
  microsomal CLint: 19.5 µL/min/mg
[11]
  Tmax: 0.75 h
[12]
  Cmax: 2670 ng/mL
[13]
  AUC(0-t): 1520 ng·h/mL
Rattus norvegicus
  Vd: 16.04 L/kg
[14]
  Tmax: 6.6 min
[15]
  k el: 0.000158 s⁻¹
[16]
  Cmax: 798 ng/mL
[3]
  microsomal CLint: 20.7 µL/min/mg
[5]
  microsomal CLint: 480 µL/min/mg
[17]
  bioavailability: 27%
[18]
  AUC(0-inf): 2350 ng·h/mL
[6]
  microsomal CLint: 7.6 µL/min/mg
[19]
  AUC(0-t): 2060 ng·h/mL
[20]
  half-life: 1.25 h
[1]
  IC50: 1.7 nM
[21]
  AUC(0-inf): 1510 ng·h/mL
[22]
  Vd: 2.42 L/kg
Hepatocyte
  CLH: 12.6 µL/min/mg
[2]
  CC50: 37400 nM
[7]
  microsomal CLint: 215 µL/min/mg
[23]
  k el: 7.78e-05 s⁻¹
Hepatitis C virus
  EC50: 28.7 nM

## COc1ccc2c(OCC[C@@H]3NC(=O)N(C)CCCC/C=C\[C@@H]4C[C@@]4(C(=O)NS(=O)(=O)C4(C)CC4)NC3=O)cc(-c3nc(C(C)C)cs3)nc2c1Br
[3]
  microsomal CLint: 16.5 µL/min/mg
[1]
  IC50: 0.6 nM
[2]
  CC50: 28300 nM
Hepatitis C virus
  EC50: 20.5 nM

## COc1ccc2c(OCC[C@@H]3NC(=O)N(C)CCCC/C=C\[C@@H]4C[C@@]4(C(=O)NS(=O)(=O)C4(C)CC4)NC3=O)cc(-c3nc(C(C)C)cs3)nc2c1C
[3]
  microsomal CLint: 9.3 µL/min/mg
[1]
  IC50: 2.3 nM
[2]
  CC50: 31900 nM
Hepatitis C virus
  EC50: 85 nM

## COc1ccc2c(OCC[C@@H]3NC(=O)N(C)CCCC/C=C\[C@@H]4C[C@@]4(C(=O)NS(=O)(=O)C4(C)CC4)NC3=O)cc(-n3ccc(C(C)C)n3)nc2c1C
[3]
  microsomal CLint: 21 µL/min/mg
[1]
  IC50: 2 nM
[2]
  CC50: 25600 nM
Hepatitis C virus
  EC50: 50 nM

## COc1ccc2c(OCC[C@@H]3NC(=O)N(C)CCCC/C=C\[C@@H]4C[C@@]4(C(=O)NS(=O)(=O)C4(C)CC4)NC3=O)cc(-n3ccc(C(C)C)n3)nc2c1Cl
[1]
  IC50: 1.1 nM
[2]
  CC50: 31000 nM
Hepatitis C virus
  EC50: 43.4 nM

## CCn1cc(-c2cc(OCC[C@@H]3NC(=O)N(C)CCCC/C=C\[C@@H]4C[C@@]4(C(=O)NS(=O)(=O)C4(C)CC4)NC3=O)c3ccc(OC)c(C)c3n2)cn1
[1]
  IC50: 3 nM
[2]
  CC50: 36700 nM
Hepatitis C virus
  EC50: 485 nM
